The campaign covered roughly 320,000 compounds. About 310 (0.097%) were called active.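 Rule for the calls: active = mean replicate activation of at least 60% and every replicate at or above 60%; inconclusive = mean or all-replicate condition met, but not both; inactive = mean below 60% and not all replicates reaching 60%.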 This excerpt belongs to a sample that is enriched for actives.
Assay: activators of SR-BI mediated DiI-HDL uptake, primary screen, ldlA[mSR-BI] CHO cells, DiI fluorescence (AID 504775);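 note: 0% = median plate neutral-control signal and 100% = twice that signal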
Settings: 3 h, at 12.5 µM, hits give high values, 100 = double the neutral-control signal
Procedure, shortened: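 Material: SR-BI-overexpressing, LDLR-lacking CHO cells | Dosing: Single compound concentration, delivered by pin transfer | Probe or stimulus: Labelled HDL, 10 µg/mL | Signal: Bottom-read cell fluorescence after medium removal, ex 550/em 595 nm | Schedule: 3 h, 37 °C | Evaluation: HDL uptake via cellular fluorescence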

Row | Compound | activation
1 | Cc1ccc(Cn2c(C)c3cnn(CC(=O)NCCN4CCOCC4)c(=O)c3c2C)cc1 | -22.1% (inactive)
2 | CCCCN1CC(COc2ccccc2)Oc2cccc(F)c2S1(=O)=O (centres undefined) | -3.91% (inactive)
3 | COC(=O)C1CC2=C(CC(C)(C)CC2=O)N(c2ccccc2)C1=O (centres undefined) | 15.5% (inactive)
4 | Cc1ccc(NC(=O)C(C)OC(=O)C2CC3CCCC(C2)C3=O)cc1S(=O)(=O)N1CCOCC1 (centres undefined) | -2.41% (inactive)
5 | O=C(NCC(O)c1ccc([N+](=O)[O-])cc1)C1CCCCC1 (centres undefined) | 2.53% (inactive)
6 | Cc1cc([N+](=O)[O-])c(=O)[nH]c1C | 9.21% (inactive)
7 | COc1ccc(CCC(=O)Nc2ccc(Cl)c(S(=O)(=O)N3CCOCC3)c2)cc1OC | -60.3% (inactive)
8 | O=C1OC(Cc2ccccc2)C(c2ccccc2)C1=O (centres undefined) | 5.71% (inactive)
9 | CC(=NNC(=S)N1CCCCCC1)c1ccccn1 | -22.4% (inactive)
10 | CC(C)C(c1nnnn1C1CCCCC1)N1CCN(C(=O)c2ccco2)CC1 (centres undefined) | 4.65% (inactive)
11 | COC1=CC(=O)OC(C)(c2ccccc2)C1 (centres undefined) | -8.07% (inactive)
12 | COc1ccc(CNCCCNCc2ccc(OC)c(OC)c2)cc1OC | 4.58% (inactive)
13 | CC/C(=C(/c1ccccc1)c1ccc(OCC[N+](C)(C)C)cc1)c1ccccc1 | 44.1% (inactive)
14 | C=CCOC(=O)N1CCC2CC1c1cc(-c3ccc(OC)cc3)ccc12 (centres undefined) | 4.14% (inactive)
15 | CN(CCc1ccccc1)C(=O)c1cccc(NC(=O)Cc2cccc(NC(=O)C3CCCN(C(=O)CCc4ccccc4)C3)c2)c1 (centres undefined) | -78.5% (inactive)
16 | O=[N+]([O-])c1ccc(NS(=O)(=O)c2ccccc2)c(Cl)c1 | 84.4% (active)
17 | CC(=O)OC1CCC2(C)C(=CCC3C4CC(=O)N(O)C(=O)C4(C)CCC32)C1 (centres undefined) | 19% (inactive)

Row | Compound | activation
18 | Cc1cc(OCCCC(=O)Nc2cc(S(=O)(=O)N3CCOCC3)ccc2N2CCOCC2)ccc1Cl | -17.2% (inactive)
19 | CCOC(=O)CCC(NC(=O)c1ccc(CNc2nc3cc(C(F)(F)F)ccc3nc2C(=O)OCC)cc1)C(=O)OCC (centres undefined) | -43.7% (inactive)
20 | O=S(=O)(Cc1ccc(Cl)cc1Cl)c1ccc(Cl)cc1 | -15.8% (inactive)
21 | O=C1C2C3C=CC(C3)C2C(=O)N1c1ncc([N+](=O)[O-])s1 (centres undefined) | 8.82% (inactive)
22 | O=C(NCCc1ccccc1)c1ccc(NC2=NC3CS(=O)(=O)CC3S2)cc1 (centres undefined) | 85.7% (active)
23 | Nc1ccc2c(c1)C(=Cc1cccnc1)c1ccccc1-2 | -10.7% (inactive)
24 | COc1cccc(-c2sc3ccc(OC)cc3c2-c2ccc(OCCN3CCCCC3)cc2)c1 | -2.84% (inactive)
25 | COc1ccc(S(=O)(=O)N2CCc3ccccc32)cc1C(=O)Nc1cc(S(C)(=O)=O)ccc1Cl | -27.5% (inactive)
26 | Cc1nn(-c2ncccn2)c2c1C(=O)CC(C)(C)C2Br (centres undefined) | -6.98% (inactive)
27 | CCOC(=O)c1c(C)[nH]c(C(=O)OCC(=O)N2CCCC2=O)c1C | 24.7% (inactive)
28 | CCCCN1CC(COCc2ccccc2)OCCS1(=O)=O (centres undefined) | 17.3% (inactive)
29 | O=C1CC(C(=O)O)NC(=S)N1 (centres undefined) | 3.49% (inactive)
30 | c1ccc2[nH]c(NCCN3CCOCC3)nc2c1 | 62.8% (active)
31 | CC1CCC(NC(=O)CN(C)S(=O)(=O)c2ccc3c(c2)c(=O)n(C)c(=O)n3C)CC1 (centres undefined) | 246% (active)
32 | CN(C(=O)c1cccc(NC(=O)Cc2ccc(NC(=O)C3CCCN(C(=O)C4CCCC4)C3)cc2)c1)C1CCC1 (centres undefined) | -86.9% (inactive)
33 | O=C(NN=Cc1ccccc1)c1ccccc1 | 4.39% (inactive)
34 | CCC(CC)c1nnc(NC(=O)C2=COCCO2)s1 | 9.84% (inactive)
